According to ChEMBL document CHEMBL3576816, “5'-Silylated 3'-1,2,3-triazolyl Thymidine Analogues as Inhibitors of West Nile Virus and Dengue Virus” (J Med Chem, 2015):
Active and inactive are the calls of the source. No cut-off for these calls is given here.

What was measured:
dengue virus type 3 = assay: Displacement of [3H]-SAM from biotinylated Dengue virus 3 methyltransferase expressed in Escherichia coli at 20 uM preincubated for 20 mins followed by [3H]-SAM addition measured after 15 mins by scintillation counting analysis
Outline: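 Biotinylated refolded E. coli-expressed DENV3 MTase (580 nM) with SPA beads (1.5 mg/mL) and 20 μM competitor (compound, SAM or sinefungin) in Tris pH 7.5 buffer with NaCl, KCl, MgCl2, MnCl2, CHAPS, 20 min at 23°C; 3H-SAM (425 nM) added, 15 min at 23°C, centrifuged, scintillation proximity counting.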

Human betaherpesvirus 5 = assay: Antiviral activity against Human cytomegalovirus; assay type: functional, organism-based
[1] = test system: Human immunodeficiency virus 1; assay: Antiviral activity against HIV1; assay type: functional, organism-based
Dengue virus = assay: Antiviral activity against Dengue virus infected in BHK pD2-hRucPac-2ATG cells assessed as inhibition of viral replication at 10 uM after 3 days by luciferase reporter gene assay relative to control; assay type: functional; details: 72 h
Outline: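 Renilla luciferase-bearing DENV subgenomic replicon BHK cells, kept on 3 μg/mL puromycin, seeded at 1.5 × 10^3/well without selection. Next day, 10 μM final compound in DMSO added to triplicate wells; MPA 1 μM as control inhibitor. After 3 days, medium swapped for live-cell Renilla substrate (1:1000, phenol-red-free DME, 10% FBS). Luminescence read; triplicate mean compared with DMSO-only wells.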

West Nile virus [2] = assay: Antiviral activity against West Nile virus infected in BHK-WII RepRen1B cells assessed as inhibition of viral replication after 3 days by luciferase reporter gene assay; assay type: functional, organism-based; details: 72 h
[3] = biological target: Human immunodeficiency virus type 1 reverse transcriptase (Human immunodeficiency virus 1) (UniProt Q72547); assay: Inhibition of HIV1 reverse transcriptase
[4] = Cytotoxicity against BHK cells infected with Dengue virus replicon assessed as cell viability at 10 uM after 3 days by CellTiter 96 aqueous one solution cell proliferation assay relative to control; assay type: cell-based, Mesocricetus auratus; details: hamster, bhk, 72 h, 10 µM
Outline: (§1)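 DENV replicon BHK cells, 1.5 × 10^3/well, plated without antibiotic selection; next day compound in DMSO (10 μM final for screening, or eight serial dilutions), 3 days at 37°C, 5% CO2. Tetrazolium (MTS-type) reagent, absorbance 450 nm, triplicate means versus DMSO wells; CC50 = 50% reduction in proliferation; CC50s mean ± SD of two experiments, top dose 200 μM.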

[5] = Cytotoxicity against BHK cells infected with West Nile virus replicon assessed as cell viability at 10 uM after 3 days by CellTiter 96 aqueous one solution cell proliferation assay relative to control; assay type: cell-based, Mesocricetus auratus; details: hamster, bhk, 72 h, 10 µM
Outline: as §1, with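 “WNV” for “DENV”, “about 3” for “1.5”, “Tetrazolium” for “Tetrazolium (MTS-type)”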

West Nile virus [6] = assay: Antiviral activity against West Nile virus infected in BHK-WII RepRen1B cells assessed as inhibition of viral replication at 10 uM after 3 days by luciferase reporter gene assay relative to control; assay type: functional; details: 72 h
Outline: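 Compound (DMSO, 10 μM final) added next day in triplicate; lycorine 1 μM served as control inhibitor. Three days on, live-cell Renilla substrate (1:1000 in phenol-red-free DME, 10% FBS) replaced medium. Luminescence measured; triplicate means compared with DMSO-alone wells.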

[7] = Cytotoxicity against BHK cells infected with West Nile virus replicon assessed as cell viability after 3 days by CellTiter 96 aqueous one solution cell proliferation assay; assay type: cell-based, Mesocricetus auratus; details: hamster, 72 h
Outline: as §1, with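 “WNV” for “DENV”, “about 3” for “1.5”, “Tetrazolium” for “Tetrazolium (MTS-type)”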

Hepatitis C virus = assay: Antiviral activity against HCV; assay type: functional, organism-based; details: Hepacivirus hominis
[8] = test system: unidentified influenza virus; assay: Antiviral activity against Influenzae virus; assay type: functional, organism-based

Row | SMILES | inhibition (dengue virus type 3) | Activity (Human betaherpesvirus 5) | Activity [1] | inhibition at 10 µM (Dengue virus) [%] | EC50 (West Nile virus [2]) [µM] | inhibition [3] | Activity [4] [%] | Activity [5] [%] | inhibition at 10 µM (West Nile virus [6]) [%] | CC50 [7] [µM] | Activity (Hepatitis C virus) | Activity [8]
1 | C[S+](CC[C@H](N)C(=O)[O-])C[C@H]1O[C@@H](n2cnc3c(N)ncnc32)[C@H](O)[C@@H]1O (some centres not stated) | Active | – | – | – | – | – | – | – | – | – | – | –
2 | Cc1cn([C@H]2C[C@H](NC(=O)c3cccc4ccccc34)[C@@H](CO[Si](C)(C)C(C)(C)C)O2)c(=O)[nH]c1=O | Active | inactive | inactive | 11 | 33 | inactive | 99 | 94 | 37 | > 200 | inactive | inactive
3 | Cc1cn([C@H]2C[C@H](NC(=O)NC34CC5CC(CC(C5)C3)C4)[C@@H](CO[Si](C)(C)C(C)(C)C)O2)c(=O)[nH]c1=O | Active | – | – | – | 10 | – | – | – | – | 16 | – | –
4 | Cc1cn([C@H]2C[C@H](NC(=O)C(c3ccccc3)(c3ccccc3)c3ccccc3)[C@@H](CO[Si](C)(C)C(C)(C)C)O2)c(=O)[nH]c1=O | Active | inactive | inactive | 28 | 9.9 | inactive | 100 | 100 | 54 | 15 | inactive | inactive
5 | Nc1ncnc2c1ncn2[C@@H]1O[C@H](C[C@@H](N)CC[C@H](N)C(=O)O)[C@@H](O)[C@H]1O | Active | – | – | – | – | – | – | – | – | – | – | –
6 | Cc1cn([C@H]2C[C@H](N3C(=O)CSC3c3ccc4[nH]ccc4c3)[C@@H](CO[Si](C)(C)C(C)(C)C)O2)c(=O)[nH]c1=O (mixture of isomers) | Active | inactive | inactive | 49 | 3.4 | inactive | 99 | 99 | 92 | 15 | inactive | inactive
7 | Cc1cn([C@H]2C[C@H](n3nncc3-c3ccc(-c4ccccc4)cc3)[C@@H](CO[Si](C)(C)C(C)(C)C)O2)c(=O)[nH]c1=O | – | inactive | inactive | 99 | – | inactive | 47 | 10 | 100 | – | inactive | inactive
8 | Cc1cn([C@H]2C[C@H](NC(=O)c3ccc4ccccc4n3)[C@@H](CO[Si](C)(C)C(C)(C)C)O2)c(=O)[nH]c1=O | – | inactive | inactive | 51 | – | inactive | 98 | 89 | 24 | – | inactive | inactive
9 | COc1ccc2cc(C(=O)N[C@H]3C[C@H](n4cc(C)c(=O)[nH]c4=O)O[C@@H]3CO[Si](C)(C)C(C)(C)C)ccc2c1 | – | inactive | inactive | 92 | – | inactive | 8 | 50 | 95 | – | inactive | inactive
10 | Cc1cn([C@H]2C[C@H](NC(=O)c3c4ccccc4cc4ccccc34)[C@@H](CO[Si](C)(C)C(C)(C)C)O2)c(=O)[nH]c1=O | – | inactive | inactive | 7.6 | – | inactive | 98 | 100 | 0 | – | inactive | inactive
